Reference: paper PMC3057608 (Cancer research, 2011)
Where two headings read alike, the source gives them in different places. Values belong to the compound of their own block, whether it stands above or below them.

How the values were obtained:
[1] = tested on: CAPAN1 cells; test: Neutral comet assay, BRCA2-null cells; assay type: cell-based
[2] = tested on: HCC1937 cells; test: Clonogenic assay, BRCA1-null cells; assay type: cell-based
[3] = tested on: HCC1937 cells; test: Neutral comet assay, BRCA1-null cells; assay type: cell-based
[4] = tested on: CAPAN1 cells; test: Clonogenic assay, BRCA2-null cells; assay type: cell-based
[5] = biological target: T1, DNA-PKcs (Homo sapiens, UniProt P78527); test: DNA-PKcs kinase assay; assay type: biochemical; conditions: for DNA-PKcs inhibition by truncated/mutant/phosphorylated peptide derivatives: alanine scanning and mutant peptides, DNA-PKcs kinase activity (Fig. 6A)
[6] = biological target: T1, DNA-PKcs; test: Protease protection assay; assay type: biochemical; conditions: 10 μM, trypsin 0.01% 8 min 37°C, immunoblot (Fig. 4H)
[7] = biological target: T1, DNA-PKcs; test: ELISA of GNFRYLAPP/DNA-PKcs interaction; assay type: binding; conditions: pure DNA-PK, 1 μM ATP, sonicated DNA, 37°C 1 h, fluorescence read-out (Fig. 4B)
Procedure, shortened: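 Bait wells: streptavidin plates coated with 100 ng biotinylated linearized pSP72 or 10 ng biotinylated test peptide (or biotinylated scrambled control), or adsorption plates coated with 250 units pure DNA-PK. After blocking, prey is added for 1 h at 37°C with 1 μM ATP, sonicated DNA (50 ng/μL) and protease/phosphatase inhibitors. Non-biotinylated test or scrambled peptide serves as competitor. DNA-PKcs is read with fluorophore-conjugated antibodies and peptide with FITC-streptavidin (1:500) on a fluorescence plate reader.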

[8] = tested on: M059J cells; test: Nuclear focus formation after irradiation, DNA-PK -/- cells; assay type: cell-based; conditions: 10 μM, 1 h after 3 Gy, FITC-streptavidin (Fig. 5A left)
Procedure, shortened: (§1)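 Peptides at 10 μM are added to growth medium 72 h before irradiation or mock-irradiation (137Cs, 333 cGy per minute). Cells are grown on coverslips and fixed 3 min in ice-cold acetone:methanol 1:1 at set times after irradiation. They are blocked 1 h at room temperature in 5% goat serum, with primary reagents in 1% BSA overnight at 4°C and secondary reagents 1 h at room temperature. Foci are imaged by inverted fluorescence microscopy.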

[9] = tested on: Phosphorylated DNA-PKcs (T2609) in KS1767 cells; test: DNA-PKcs autophosphorylation; assay type: cell-based, human; conditions: KS1767, 10 μM, 30 minutes after 3 Gy (Fig. 5B)
Procedure, shortened: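 Peptides, penetratin-fused test or scrambled control at 10 μM, are added to standard growth medium of KS1767 Kaposi sarcoma cells 72 h before irradiation or mock-irradiation. Irradiation uses a 137Cs source at 333 cGy per minute.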

[10] = tested on: KS1767 cells; test: Nuclear focus formation after irradiation, DNA-PKcs +/+ cells; assay type: cell-based, human; conditions: 10 μM
Procedure, shortened: as §1

Compound: COc1cc(C=O)c([N+](=O)[O-])cc1OC [DMNB, reference compound]
residual double-strand breaks by neutral comet assay [1]: increased residual double-strand breaks
radiosensitivity by clonogenic assay [2]: increased radiosensitivity
residual double-strand breaks by neutral comet assay [3]: increased residual double-strand breaks
radiosensitivity by clonogenic assay [4]: increased radiosensitivity

Compound: GNFRYLAPP-pen
nuclear focus formation of biotinylated peptide [8]: did not form foci
phosphorylated DNA-PKcs (T2609) signal after irradiation [9]: no signal was detected
residual double-strand breaks by neutral comet assay ([1]; CAPAN1 (BRCA2-null), 10 μM, 72 h pre-incubation, 3 and 6 hours after 6 Gy (Fig. 5C)): increased residual double-strand breaks
radiosensitivity by clonogenic assay ([2]; HCC1937 (BRCA1-null), 10 μM, 72 h pre-incubation (Fig. 5D-E)): increased radiosensitivity
residual double-strand breaks by neutral comet assay ([3]; HCC1937 (BRCA1-null), 10 μM, 72 h pre-incubation, 3 and 6 hours after 6 Gy (Fig. 5C)): increased residual double-strand breaks
nuclear focus formation of biotinylated peptide ([10]; KS1767 (DNA-PKcs +/+), 1 h after 3 Gy, FITC-streptavidin (Fig. 5A left)): formed foci
resolution of peptide foci over time after irradiation ([10]; KS1767, 3 Gy, majority of cells retaining foci as late as 12 hours (Fig. 5A right)): slow resolution
radiosensitivity by clonogenic assay ([4]; CAPAN1 (BRCA2-null), 10 μM, 72 h pre-incubation (Fig. 5D-E)): increased radiosensitivity

Now from value to compound, other results behind:

phosphorylation of the peptide itself by DNA-PKcs ([5]; Fig. 4C): not phosphorylated
mode of DNA-PKcs inhibition ([5]; conclusion from binding, kinase and protease protection data): non-competitive inhibitor
effect on DNA-PKcs phosphorylation of its p53-derived consensus substrate ([5]; pure DNA-PK, increasing molar ratios of peptide to substrate (Fig. 4C)): progressively inhibited
interaction with DNA-PKcs by ELISA [7]: sufficient for attracting
Compound: GNFRYLAPP
effect on DNA-induced protection of DNA-PKcs from trypsin digestion [6]: prevented the protection from trypsin digestion

DNA-PKcs inhibition by truncated/mutant/phosphorylated peptide derivatives [5]: abolished
Compound: GSFRYL

DNA-PKcs inhibition by truncated/mutant/phosphorylated peptide derivatives [5]: reestablished DNA-PKcs inhibition
Compound: GpSFRYL

interaction with DNA-PKcs by ELISA [7]: no detectable interaction
Compound: RYPAGLPFL [scrambled peptide, reference compound]
